# CCR6 antag = CCR6 (human) receptor antagonism; CHO-K1 CCR6 PathHunter beta-arrestin, luminescence, CCL20-stimulated; inhibition, % at 20 µM; 340,000 compounds, 0.49% hits; AID 493098;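 active = compounds whose inhibition of the agonist-driven luminescence signal at 20 µM reaches about 50%, limit read from the data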;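 also: cells stimulated with CCL20 at 14 nM final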
# Target sequence (P51684 whole entry, looked up): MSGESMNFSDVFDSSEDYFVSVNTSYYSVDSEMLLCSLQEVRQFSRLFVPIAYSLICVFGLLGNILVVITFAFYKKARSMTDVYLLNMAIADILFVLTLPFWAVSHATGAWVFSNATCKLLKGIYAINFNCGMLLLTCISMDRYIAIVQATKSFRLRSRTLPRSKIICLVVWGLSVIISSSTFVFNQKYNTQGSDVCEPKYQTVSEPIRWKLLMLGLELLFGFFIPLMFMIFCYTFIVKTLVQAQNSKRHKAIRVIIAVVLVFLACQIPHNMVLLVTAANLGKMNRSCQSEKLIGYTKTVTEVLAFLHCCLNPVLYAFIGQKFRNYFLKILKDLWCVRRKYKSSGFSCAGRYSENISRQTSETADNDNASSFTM
# CXCR6 inh = CXCR6 (human) receptor inhibition; CHO-K1 PathHunter CXCR6 beta-arrestin, luminescence; inhibition, % at 20 µM; O00574; 360,000 compounds, 0.36% hits; in the data active = inhibition above about 34%, passing the limit was not always enough;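 also: antagonist mode with CXCL16 agonist at 10 nM final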
# EBI2 block = EBI2 (human) antagonism | EBI2 beta-arrestin recruitment, luminescence, 7a,25-OHC stimulated | P32249 | 360,000 compounds, 0.81% hits | inhibition, % at 5 µM; in the data active = inhibition above about 38%;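 also: enzyme fragment complementation signal reports receptor beta-arrestin coupling in cells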
# APJ agonist = agonists of human APJ apelin receptor. P35414. CHO-K1 APJ PathHunter beta-arrestin, luminescence; 0% DMSO wells, 100% apelin. activation, % at 20 µM. 330,000 compounds, 0.11% hits;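 active = activation more than six SD over the plate average, tested at 20 µM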
#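 Assay system: engineered CHO-K1 APJ arrestin reporter cells; Amount: 1000 CHO-K1 reporter cells seeded per well; Dosing: one dose, 20 µM compound, 1% DMSO; Times: compound stimulation 90 min at 25 °C, detection 60 min; Measured by: luminescent beta-gal fragment complementation, chemiluminescent substrate; Read-out: APJ–arrestin association signal; Controls: DMSO vs Apelin-13 10 nM.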
# iPSC survival up = hiPSC single-cell survival enhancement. ATPlite luminescence; 100% = ROCK inhibitor wells, 0% = DMSO. survival enhancement, % at 20 µM. 360,000 compounds, 0.044% hits; in the data active = survival enhancement above about 18%;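 also: cells exposed to compounds for 16 hours before the ATP read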
# APJ antagonist = antagonists of human APJ apelin receptor; CHO-K1 APJ beta-arrestin complementation, luminescence; inhibition, % at 20 µM; 330,000 compounds, 0.32% hits;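 active = inhibition above about 40% at 20 µM, limit read from the data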;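 also: cells challenged with 10 nM apelin-13 agonist together with compound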
# CXCR6 confirm = confirmation of human CXCR6 receptor antagonists; shares compounds with CXCR6 inh; CHO-K1 CXCR6 PathHunter beta-arrestin, luminescence; inhibition, % at 20 µM; 700 compounds, 65% hits;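 active = mean inhibition over four retests above 40%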;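 also: receptor stimulated with 10 nM CXCL16 agonist; beta-galactosidase fragment complementation upon beta-arrestin recruitment to receptor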
# Numbers stand for hits; – = inactive; · = no result given. Only some compounds are listed: those with a hit (about 1.5% of all), similar ones and a draw of the others.
SMILES,CCR6 antag,CXCR6 inh,EBI2 block,APJ agonist,iPSC survival up,APJ antagonist,CXCR6 confirm
Cc1ccc2cccc(OC(=O)/C=C\c3ccccc3)c2n1,–,43.0,–,–,–,–,–
Cc1c(CCCl)c(Cl)n2c(nc3ccccc32)c1C#N,62.9,44.5,66.8,·,–,·,–
CC(NC(=O)/C(C#N)=C/c1ccco1)c1ccccc1 (stereo not drawn),–,–,–,–,–,–,·
COc1ccc(-n2c(-c3ccco3)nc3c(cnn3-c3ccccc3C)c2=O)cc1,–,–,–,–,–,–,·
Nc1ncnc2c1ncn2[C@@H]1O[C@H](CNCc2ccccc2OC2OC(CO)C(O)C(O)C2O)[C@@H](O)[C@H]1O (stereo partly drawn),–,–,–,·,–,·,·
CC(=O)OC1CCC2(C)C(CCC3C4CC=C(C(C)=O)C4(C)OC(=O)CC32)C1 (stereo not drawn),·,50.4,51.8,·,–,·,45.8
COC(=O)c1ccc(C(=O)OC)c(-n2c(=O)c3ccccc3c3ccccc3c2=O)c1,57.4,39.8,–,–,–,–,–
COc1ccc([C@H]2CC(=O)C=C(c3cccc(OC)c3OC)C2)cc1OC,–,–,–,–,–,–,·
CC1=NN(/C(=N\c2nnc(C)s2)Nc2ccc(C(C)(C)C)cc2)[C@H](c2ccc(C)cc2)S1,–,39.9,–,–,–,–,–
COC(=O)c1ccc2c(c1)C(C)(C)C(/C=C/c1ccc(OC)c(OC)c1OC)=[N+]2C,55.5,76.9,–,–,–,–,101.9
O=C1c2cccc3c([N+](=O)[O-])ccc(c23)C(=O)N1Cc1cccnc1,·,59.5,–,·,–,·,65.3
COn1c(-c2ccccc2)nc2c1CCc1c-2no[n+]1[O-],–,–,–,–,–,–,·
CCOC(=O)CS(=O)(=O)c1nc(-c2ccccc2)cc(C(F)(F)F)n1,–,51.1,–,–,–,–,43.8
O/N=C1/CCCCC1c1ccccn1 (stereo not drawn),–,57.2,–,–,–,–,–
CN(Cc1cccc(F)c1)C(=O)c1cccc(S(=O)(=O)N2CCN(Cc3ccccc3)CC2)c1,–,–,–,–,–,–,·
O=C(NCC(c1ccccc1Cl)N1CCCC1)c1ccc(N2CCCC2=O)cc1 (stereo not drawn),–,–,–,–,–,–,·
COC(=O)c1ccc(-c2nn(C)c(=O)c3ccccc23)cc1,–,–,–,–,–,–,·
CC(CN1CCCC1)OC(=O)c1ccc(Cl)cc1 (stereo not drawn),–,84.1,–,–,–,–,–
Cc1nn(-c2nc3ccccc3[nH]2)c(N)c1-c1ccccc1,·,49.2,–,–,–,–,53.1
CCC(C)c1ccc(O)c(NC(=O)c2cccnc2)c1 (stereo not drawn),–,–,–,–,–,–,·
O=C(CCCN1C(=O)c2ccccc2C1=O)Nc1ccccc1C(=O)N1CCOCC1,–,65.6,–,–,–,–,–
O=C(Nc1cccc(F)c1)c1ccc(-c2cccnc2)c2ccoc12,·,–,–,·,–,·,·
C=CCNc1nc(C(=O)OCC(=O)c2ccccc2)cs1,–,102.6,–,–,–,–,–
O=C(c1ccc2c(c1)OCO2)N1CCN(S(=O)(=O)c2ccccc2)CC1,–,–,–,–,–,–,·
CCOC(=O)C1CCCN(C(=O)COc2ccc(C(=O)c3ccccc3)cc2)C1 (stereo not drawn),–,–,–,–,–,–,·
SMILES,CCR6 antag,CXCR6 inh,EBI2 block,APJ agonist,iPSC survival up,APJ antagonist,CXCR6 confirm
O=C(COC(=O)/C=C/c1cccs1)NC(=O)Cc1ccccc1,–,–,–,–,–,–,·
CC[n+]1c(C)sc2c(C)cc(C)cc21,–,–,–,–,–,–,·
CCOC(=O)C1=C(C)NC(C)=C(C(=O)OCC)C1C(=O)OCC(=O)N(C)Cc1ccccc1,–,–,–,–,–,–,·
COc1ccc(CN(Cc2cccnc2)S(=O)(=O)c2ccc(-n3cnnn3)c(OC)c2)cc1,–,–,–,–,–,–,·
Cc1ccc(N2C(=O)c3cccc4c([N+](=O)[O-])ccc(c34)C2=O)c2cccnc12,–,–,–,–,–,–,·
COc1ccc(S(=O)(=O)N2CCCCCC2)cc1NC(=O)CN1C(=O)CNC1=O,–,–,–,–,–,–,·
CCC[n+]1c(C)sc2c3c(ccc21)CCCC3,–,41.8,–,–,–,–,–
CC(=O)N1CCN(C(=O)c2cc3ccccc3o2)CC1,–,–,–,–,–,–,·

# High-throughput results from PubChem.
